# From ChEMBL document CHEMBL4680306, “The 3-D conformational shape of N-naphthyl-cyclopenta[d]pyrimidines affects their potency as microtubule targeting agents and their antitumor activity” (Bioorg Med Chem, 2021)
# Activity calls are given as the source filed them. The rule behind the calls is not given here.
# Key:
# [1] = Induction of microtubule depolymerisation in rat A-10 cell line measured after 18 hrs by indirect immunofluorescence method; settings: a10
# Method in brief: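 Rat A-10 cells, chosen because they arrest in interphase without significant mitotic accumulation, were exposed to compounds for 18 h. Cellular microtubules were then visualized by indirect immunofluorescence. EC50 values come from at least three independent experiments.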
# [2] = tested on: MDA-MB-435; assay: Antiproliferative activity against human MDA-MB-435 cell line assessed as inhibition of cell proliferation measured after 48 hrs by SRB assay; format: functional, cell-based; settings: MDA-MB-435, 48 h
# Method in brief: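 MDA-MB-435 melanoma cells were assessed by sulforhodamine B assay. IC50 is the mean ± SD of at least three independent experiments, each run in triplicate.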
# [3] = Inhibition of bovine tubulin polymerization assessed as reduction in extent of assembly preincubated for 15 mins followed by addition of reaction mixture measured after 20 mins by turbidimetric assay; set-up: species or system Bos taurus
# Method in brief: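 After chilling, GTP was added (0.4 mM final). Turbidity at 350 nm was read after a jump from 0 °C to 30 °C.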
# [4] = species: Bos taurus; assay: Inhibition of [3H]colchicine binding to bovine tubulin at 5 uM measured after 10 mins by scintillation counting
# Method in brief: (§1)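 Purified bovine brain tubulin at 1.0 µM was mixed with 5.0 µM [3H]colchicine and inhibitor, plus components that stabilize colchicine binding, in 5% DMSO; tubulin was added last, on ice. Binding ran 10 min at 37 °C and was stopped with ice water. Mixtures were filtered through stacked DEAE-cellulose filters, and bound radiolabel was measured by scintillation counting.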
# [5] = species: Bos taurus; assay: Inhibition of [3H]colchicine binding to bovine tubulin at 1 uM measured after 10 mins by scintillation counting; method in brief: as §1
# [6] = tested on: U-251; assay: Antitumour activity against human U251 cells xenografted in NCr athymic nude nu/nu mouse assessed as decrease in tumour growth at 17.5 mg/kg twice in a week; format: functional, organism-based
# [7] = tested on: A549; assay: Cytotoxicity against human A549 cells assessed as inhibition of cell growth measured after 48 hrs by SRB assay; format: functional
# [8] = tested on: NCI-H23; assay: Cytotoxicity against human NCI-H23 cells assessed as inhibition of cell growth measured after 48 hrs by SRB assay; format: functional
# [9] = tested on: NCI-H460; assay: Cytotoxicity against human NCI-H460 cells assessed as inhibition of cell growth measured after 48 hrs by SRB assay; format: functional
# [10] = tested on: NCI-H522; assay: Cytotoxicity against human NCI-H522 cells assessed as inhibition of cell growth measured after 48 hrs by SRB assay; format: functional
# [11] = tested on: SF-268; assay: Cytotoxicity against human SF-268 cells assessed as inhibition of cell growth measured after 48 hrs by SRB assay; format: functional
# [12] = tested on: SF-295; assay: Cytotoxicity against human SF-295 cells assessed as inhibition of cell growth measured after 48 hrs by SRB assay; format: functional
# [13] = tested on: U-251; assay: Cytotoxicity against human U-251 cells assessed as inhibition of cell growth measured after 48 hrs by SRB assay; format: functional
# [14] = tested on: A498; assay: Cytotoxicity against human A498 cells assessed as inhibition of cell growth measured after 48 hrs by SRB assay; format: functional
# [15] = tested on: ACHN; assay: Cytotoxicity against human ACHN cells assessed as inhibition of cell growth measured after 48 hrs by SRB assay; format: functional
# [16] = tested on: CAKI-1; assay: Cytotoxicity against human CAKI-1 cells assessed as inhibition of cell growth measured after 48 hrs by SRB assay; format: functional
# [17] = tested on: SN12C; assay: Cytotoxicity against human SN12C cells assessed as inhibition of cell growth measured after 48 hrs by SRB assay; format: functional
# [18] = tested on: TK-10; assay: Cytotoxicity against human TK-10 cells assessed as inhibition of cell growth measured after 48 hrs by SRB assay; format: functional
# [19] = tested on: UO-31; assay: Cytotoxicity against human UO-31 cells assessed as inhibition of cell growth measured after 48 hrs by SRB assay; format: functional
# [20] = tested on: HCC 2998; assay: Cytotoxicity against human HCC 2998 cells assessed as inhibition of cell growth measured after 48 hrs by SRB assay; format: functional
# [21] = tested on: HCT-116; assay: Cytotoxicity against human HCT-116 cells assessed as inhibition of cell growth measured after 48 hrs by SRB assay; format: functional
# [22] = tested on: HCT-15; assay: Cytotoxicity against human HCT-15 cells assessed as inhibition of cell growth measured after 48 hrs by SRB assay; format: functional
# [23] = tested on: SW-620; assay: Cytotoxicity against human SW-620 cells assessed as inhibition of cell growth measured after 48 hrs by SRB assay; format: functional
# [24] = tested on: OVCAR-4; assay: Cytotoxicity against human OVCAR-4 cells assessed as inhibition of cell growth measured after 48 hrs by SRB assay; format: functional
# [25] = tested on: OVCAR-8; assay: Cytotoxicity against human OVCAR-8 cells assessed as inhibition of cell growth measured after 48 hrs by SRB assay; format: functional
# [26] = tested on: NCI/ADR-RES; assay: Cytotoxicity against human NCI/ADR-RES cells assessed as inhibition of cell growth measured after 48 hrs by SRB assay; format: functional
# [27] = tested on: SK-OV-3; assay: Cytotoxicity against human SK-OV-3 cells assessed as inhibition of cell growth measured after 48 hrs by SRB assay; format: functional
# [28] = tested on: M14; assay: Cytotoxicity against human M14 cells assessed as inhibition of cell growth measured after 48 hrs by SRB assay; format: functional
# [29] = tested on: MDA-MB-435; assay: Cytotoxicity against human MDA-MB-435 cells assessed as inhibition of cell growth measured after 48 hrs by SRB assay; format: functional
# [30] = tested on: SK-MEL-2; assay: Cytotoxicity against human SK-MEL-2 cells assessed as inhibition of cell growth measured after 48 hrs by SRB assay; format: functional
# [31] = Cytotoxicity against human SK-MEL-5 cells assessed as inhibition of cell growth measured after 48 hrs by SRB assay; format: functional
# [32] = tested on: UACC-62; assay: Cytotoxicity against human UACC-62 cells assessed as inhibition of cell growth measured after 48 hrs by SRB assay; format: functional
# [33] = tested on: PC-3; assay: Cytotoxicity against human PC-3 cells assessed as inhibition of cell growth measured after 48 hrs by SRB assay; format: functional
# [34] = tested on: MCF7; assay: Cytotoxicity against human MCF7 cells assessed as inhibition of cell growth measured after 48 hrs by SRB assay; format: functional
# [35] = tested on: MDA-MB-231; assay: Cytotoxicity against human MDA-MB-231 cells assessed as inhibition of cell growth measured after 48 hrs by SRB assay; format: functional
# [36] = tested on: Hs-578T; assay: Cytotoxicity against human Hs-578T cells assessed as inhibition of cell growth measured after 48 hrs by SRB assay; format: functional
# [37] = tested on: BT-549; assay: Cytotoxicity against human BT-549 cells assessed as inhibition of cell growth measured after 48 hrs by SRB assay; format: functional
# [38] = tested on: T47D; assay: Cytotoxicity against human T47D cells assessed as inhibition of cell growth measured after 48 hrs by SRB assay; format: functional
# [39] = tested on: CCRF-CEM; assay: Cytotoxicity against human CCRF-CEM cells assessed as inhibition of cell growth measured after 48 hrs by SRB assay; format: functional
# [40] = tested on: K562; assay: Cytotoxicity against human K562 cells assessed as inhibition of cell growth measured after 48 hrs by SRB assay; format: functional
# [41] = tested on: MOLT-4; assay: Cytotoxicity against human MOLT-4 cells assessed as inhibition of cell growth measured after 48 hrs by SRB assay; format: functional
# [42] = tested on: RPMI-8226; assay: Cytotoxicity against human RPMI-8226 cells assessed as inhibition of cell growth measured after 48 hrs by SRB assay; format: functional
# [43] = tested on: SR; assay: Cytotoxicity against human SR cells assessed as inhibition of cell growth measured after 48 hrs by SRB assay; format: functional
compound,measurement,setting,value
COc1cccc2cc(N(C)c3nc(C)nc4c3CCC4)ccc12,EC50,[1],4.5 nM
same,IC50,[2],2.8 nM
same,IC50,[3],980 nM
same,inhibition,[4],98%
same,inhibition,[5],86%
same,inhibition,[6],Active
same,GI50,[7],< 10 nM
same,GI50,[8],< 10 nM
same,GI50,[9],< 10 nM
same,GI50,[10],< 10 nM
same,GI50,[11],< 10 nM
same,GI50,[12],< 10 nM
same,GI50,[13],< 10 nM
same,GI50,[14],< 10 nM
same,GI50,[15],< 10 nM
same,GI50,[16],< 10 nM
same,GI50,[17],< 10 nM
same,GI50,[18],9320 nM
same,GI50,[19],10.7 nM
same,GI50,[20],< 10 nM
same,GI50,[21],< 10 nM
same,GI50,[22],< 10 nM
same,GI50,[23],< 10 nM
same,GI50,[24],10.9 nM
same,GI50,[25],< 10 nM
same,GI50,[26],< 10 nM
same,GI50,[27],< 10 nM
same,GI50,[28],< 10 nM
same,GI50,[29],< 10 nM
same,GI50,[30],< 10 nM
same,GI50,[31],< 10 nM
same,GI50,[32],1490 nM
same,GI50,[33],< 10 nM
same,GI50,[34],< 10 nM
same,GI50,[35],< 10 nM
same,GI50,[36],< 10 nM
same,GI50,[37],< 10 nM
same,GI50,[38],< 10 nM
same,GI50,[39],< 10 nM
same,GI50,[40],< 10 nM
same,GI50,[41],< 10 nM
same,GI50,[42],< 10 nM
same,GI50,[43],< 10 nM
